# Assay results collected from several papers.
# Protocols differ between the studies behind these lines.
# CDK14: Cyclin-dependent kinase 14 (CDK14, Homo sapiens, UniProt O94921)
# CDK14 with cyclin Y: Cyclin-dependent kinase 14, with cyclin Y (CDK14, Homo sapiens, UniProt O94921)
target,assay,conditions,endpoint,result,Structure (SMILES)
CDK14,"binding, competition with immobilised ligand",1 µM,remaining binding,100%,Cc1ccc(NC(=O)c2ccnc(C(F)(F)F)c2)cc1-c1cc(OCCO)nc(N2CCOCC2)c1
CDK14 with cyclin Y,binding,1 µM,remaining binding,100%,COc1ccc2oc(-c3ccc4nc(N)oc4c3)c/c(=N\c3ccccc3NC(=O)CCN)c2c1
CDK14,"binding, competition with immobilised ligand",0.5 µM,remaining binding,100%,CCCCC(=O)Nc1ccc(-c2ccc3ncn(CCC)c(=O)c3c2)cn1
CDK14,"enzyme activity, inhibitor",1 µM,inhibition,4%,CC#CC(=O)N1CCC[C@H]1c1nc(-c2ccc(C(=O)Nc3ccccn3)cc2)c2c(N)nccn12
CDK14,"binding, competition with immobilised ligand",1 µM,remaining binding,81%,CN1CCN(C(=O)c2ccc(NC(=O)Nc3ccc(N(C)c4ccnc(Nc5ccc(CS(C)(=O)=O)cc5)n4)cc3)cc2)CC1
CDK14,"enzyme activity, inhibitor",1 µM,inhibition,0%,CO[C@@H]1[C@H](N(C)C(=O)c2ccccc2)C[C@H]2O[C@]1(C)n1c3ccccc3c3c4c(c5c6ccccc6n2c5c31)C(=O)NC4
CDK14,cell-free assay,0.1 µM,remaining signal,87%,C1=C/COCc2cc(ccc2OCCN2CCCC2)Nc2nccc(n2)-c2cccc(c2)COC/1
CDK14 with cyclin Y,"enzyme activity, inhibitor",1 µM,activity vs control,110%,CC(C)S(=O)(=O)c1ccc2nccc(Nc3ccc4sc(C5CCCC5)nc4c3)c2c1
